# Calls of active or inactive are those of the source.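 How the source made its calls: active means radiolabeled lipid uptake into receptor liposomes lowered versus untreated receptor liposomes, like the reference inhibitor; inactive means the rest.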
# Target: Scavenger receptor class B member 1 (Mus musculus) (UniProt Q61009)
# Experiment: inhibitors of purified SR-BI lipid uptake, orthogonal assay for SR-BI HDL uptake inhibitor project, biochemical, reconstituted liposomes, [3H]CE-HDL, scintillation, dry powder (AID 602155)
# Details: SR-BI proteoliposomes, [3H]CE-HDL selective uptake, at 1 µM, stronger effect = lower value
# Method in brief: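 Test system – murine SR-BI proteoliposomes · Probe or stimulus – [3H]CE-labeled HDL · Times – 60 min compound–liposome pre-incubation, then 4 h HDL at 37 °C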
# Sequence of Scavenger receptor class B member 1 (Mus musculus) (Q61009 whole entry, looked up): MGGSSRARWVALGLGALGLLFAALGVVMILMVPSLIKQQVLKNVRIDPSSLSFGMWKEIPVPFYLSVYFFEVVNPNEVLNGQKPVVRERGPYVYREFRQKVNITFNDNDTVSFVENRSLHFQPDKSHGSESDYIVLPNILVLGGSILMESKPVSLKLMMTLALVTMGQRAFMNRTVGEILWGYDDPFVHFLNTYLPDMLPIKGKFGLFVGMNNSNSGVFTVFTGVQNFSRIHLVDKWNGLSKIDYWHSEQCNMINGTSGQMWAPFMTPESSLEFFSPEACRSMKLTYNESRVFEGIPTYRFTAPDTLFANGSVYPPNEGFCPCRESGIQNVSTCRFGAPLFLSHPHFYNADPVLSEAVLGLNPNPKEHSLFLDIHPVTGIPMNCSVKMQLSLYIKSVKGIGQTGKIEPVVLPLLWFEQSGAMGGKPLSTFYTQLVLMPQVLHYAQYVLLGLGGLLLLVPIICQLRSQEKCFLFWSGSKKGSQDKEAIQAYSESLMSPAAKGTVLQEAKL
row,lipid uptake,SMILES
1,46.9%,COc1ccc(-c2nnn(CC(=O)N(C3CCCCC3)C(C)C(=O)NC3CCCC3)n2)cc1OC (centres undefined)
2,128% (inactive),O=C(Nc1ccccc1)c1ccccc1NS(=O)(=O)c1ccc(Cl)cc1
3,63.1%,CCC(=O)N1CCc2cc(-c3csc(NC(=O)c4ccco4)n3)ccc21
4,52.9%,CCOC(=O)N1CCC(NC(=O)c2ccc3c(c2)N(Cc2ccc(F)cc2)CCS3)CC1
